In the library only some 3.5% were active in any assay of this set; here they are far more common.
AHR activator: activates the human aryl hydrocarbon receptor; AID 2796; 2.5% of 320,000 active; AHR-responsive luciferase reporter cells, luminescence; activation, % at 5 µM; in the data active = activation above about 47%;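 note: 0% = vehicle wells and 100% = reference agonist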
hK5 inh: blocks human kallikrein 5 protease activity; recombinant hK5, fluorogenic AMC substrate cleavage; inhibition, % at 5 µM; 0.59% of 210,000 active;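 active = inhibition of 40% or more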;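 note: 0% = enzyme controls without compound and 100% = no-enzyme blanks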
Target sequence (Q9Y337 67-293 limits assumed): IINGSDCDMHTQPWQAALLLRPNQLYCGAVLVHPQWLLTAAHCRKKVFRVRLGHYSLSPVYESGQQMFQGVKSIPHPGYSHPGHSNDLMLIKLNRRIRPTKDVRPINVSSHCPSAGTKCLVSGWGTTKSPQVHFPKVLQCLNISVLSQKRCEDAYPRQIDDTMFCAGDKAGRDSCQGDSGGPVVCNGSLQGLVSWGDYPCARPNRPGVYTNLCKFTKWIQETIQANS
FXIIa inh: blocks human coagulation factor XIIa protease activity | P00748 | purified FXIIa, Boc-QGR-AMC fluorogenic substrate, 2 h | inhibition, % at 5 µM | 0.3% of 220,000 active | AID 800; in the data active = inhibition above about 40%;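 note: 0% = enzyme with no compound and 100% = blank without enzyme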
STAT3 act-1: increases IL-6 driven STAT3 reporter signal. U3A cells, IL-6 STAT3-luciferase reporter, luminescence; 100% = signal with IL-6 EC80 alone. AID 871. 0.91% of 190,000 active. activation (% of control), % at 5.6 µM;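 active = activation above the screen-wide mean of compound activation plus 3 SD, cut at about 130% in these data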;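 note: 0% = background luminescence of wells with medium and substrate only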
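Test system: Human STAT1-deficient U3A cells with stable STAT3-luciferase reporter | Also added: Interleukin-6, 33 ng/mL | Timing: Compound pre-incubation 1 h before IL-6, then 6 h stimulation at 37 °C | Technique: Luciferase reporter luminescence | Read-out: Percent of IL-6-only median luminescence | Benchmarks: IL-6-only wells as 100% reference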
thrombin 1536: thrombin (human) inhibition; P00734; alpha-thrombin, Boc-VPR-AMC fluorogenic substrate cleavage; inhibition, % at 5 µM; 0.26% of 220,000 active;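 active = inhibition at or above 40%; inactive = inhibition below 40%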;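 note: 0% = enzyme with no compound and 100% = wells without enzyme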
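Test system: human alpha-thrombin protein / Dosing: one concentration per compound, 5 µM, with 0.2% DMSO / Medium: pH 7.5 Tris-saline with Tween 20 / Benchmarks: no-compound enzyme wells and no-enzyme blanks / Read-out basis: percent inhibition of thrombin substrate cleavage / Timing: reaction at room temperature / Measured by: fluorescence, ex 355 nm, em 460 nm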
FXIa inh: inhibitors of human coagulation factor XIa; P03951; purified FXIa, Boc-Glu-Ala-Arg-AMC fluorogenic substrate; inhibition, % at 5 µM; 0.14% of 220,000 active;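 active = inhibition of at least 40%; inactive = inhibition below 40%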;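 note: fluorescence of freed AMC excited at 355 nm; 0% = enzyme without compound and 100% = no enzyme blank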
STAT3 act-2: confirmation of STAT3 signaling activators. shares compounds with STAT3 act-1. potentiation (% of control), % at 5.7 µM. 64% of 1,200 active. AID 1267. U3A STAT3-luciferase reporter, IL-6 potentiation, luminescence; U3A cells lack STAT1; 100 means same as IL-6 alone;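 active = percent activation of the STAT3 luciferase reporter above a set limit taken from the earlier primary screen, cut at about 130% in these data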;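 note: 0% = background signal of medium plus substrate and 100% = median of IL-6 with DMSO wells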
NFkB act 2: NF-kappaB activation in STAT3 activator counter-screen. activation (% of control), % at 5.7 µM. AID 1309. 11% of 1,200 active. human cells, NF-kappaB reporter activation. shares compounds with STAT3 act-1; in the data active = activation above about 120%;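 note: reporter induced by TNF-alpha stimulation; 100% = median of stimulated DMSO wells and 0% = no signal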
STAT1 act STAT3c: STAT1 activation in STAT3 activator counter-screen; shares compounds with STAT3 act-1; NIH 3T3 STAT1-luciferase reporter, IFN-gamma, luminescence; activation (% of control), % at 5.7 µM; 13% of 1,200 active; AID 1318;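 active = activation above the solvent-only control well mean plus 3 SD, set per screening run, cut at about 120% in these data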;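 note: 100% = IFN-gamma with DMSO median signal so 100% means no change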
Active calls of the source: *; . = no result shown.

SMILES	AHR activator	hK5 inh	FXIIa inh	STAT3 act-1	thrombin 1536	FXIa inh	STAT3 act-2	NFkB act 2	STAT1 act STAT3c
COc1ccc(OC)c(/C=C/C(=O)OCC(=O)NCc2cccs2)c1	6.5	.	.	.	.	.	.	.	.
CC1=NOC(=O)/C1=C\c1ccc(-c2cccc(Cl)c2)o1	5.6	16.7	6.1	137.4*	-4.6	-3.1	115.8	110.1	105.3
Cc1ccccc1C(=O)Nc1ccc(C(=O)N/N=C/c2ccncc2)cc1	-0.3	-16.1	1.0	98.7	0.8	-4.3	.	.	.
Fc1ccc(/C=N/Nc2nn[nH]n2)cc1	1.7	-3.1	6.4	97.6	.	1.7	.	.	.
CCCCN(C(=O)c1ccc(C)cc1)c1c(N)n(CCC)c(=O)[nH]c1=O	0.7	.	.	.	.	.	.	.	.
Oc1ccccc1-c1cc(-c2ccco2)[nH]n1	16.1	-27.3	6.4	132.0	-3.8	-13.4	.	.	.
Clc1ccccc1-c1ccc(/C=N/Nc2nncc(-c3ccccc3)n2)o1	29.3	-6.2	1.9	162.9*	.	-0.3	154.3*	103.3	107.3
FC(F)(F)c1nnc2c(Sc3ccccn3)nc3ccccc3n12	22.2	-16.9	10.8	141.3*	-4.8	-0.4	146.2*	121.8*	127.7*
c1ccc2c(-c3nc4ncccc4o3)cccc2c1	41.1	0.8	2.9	140.8*	-4.8	-2.6	123.6	108.7	109.9
Clc1ccc2c(NCc3ccccn3)ncnc2c1	59.5*	-0.7	11.3	140.2*	-4.4	-17.3	136.6*	107.5	117.6
O=C(N/N=C/c1ccc(F)cc1)c1c(O)c2ccccc2[nH]c1=O	5.0	-2.3	7.4	89.5	3.1	20.0	.	.	.
Cc1ccc(C(=O)Nc2nccs2)cc1	24.2	1.2	10.7	144.3*	-6.1	9.1	165.1*	117.5	128.0*
Cc1nn(-c2ccc(Cl)cc2)c(N)c1C(O)(CSc1nccn1C)C(F)(F)F (stereo unspecified)	48.0*	4.4	12.7	143.2*	-5.3	2.6	134.0*	102.8	99.5
O=S(=O)(Nc1ncnc2c1oc1ccccc12)c1ccc(Cl)s1	14.8	.	.	.	.	.	.	.	.
Cc1oc(-c2ccccc2)nc1C(=O)Nc1nccs1	74.0*	-13.1	0.9	140.5*	4.2	-6.8	142.1*	107.3	113.1
O=C(Nc1nnc(-c2ccccc2Cl)o1)c1nc2ccccc2s1	16.5	-42.7	-0.2	159.1*	3.8	-8.0	139.6*	97.9	101.0
CC(C)(C)n1nc2c(c1NC(=O)c1ccc(S(=O)(=O)N3CCCC3)cc1)CSC2	14.9	-8.8	13.1	152.0*	1.7	2.0	144.9*	108.1	95.3
CCOC(=O)C1CN(S(=O)(=O)c2ccc(C)cc2)c2ccccc2O1 (stereo unspecified)	16.4	.	.	.	.	.	.	.	.
O=C(CN1CCC(NC(=O)c2ccco2)CC1)Nc1ccccc1[N+](=O)[O-]	13.9	2.4	7.6	137.6*	-5.1	-2.1	144.0*	104.4	91.7
CC(OC(=O)c1cccnc1SCc1cc(=O)n2ccccc2n1)c1ccccn1 (stereo unspecified)	73.0*	-2.0	15.0	152.9*	1.5	3.6	134.0*	100.1	98.8
COc1cc(NC(=S)NCCC(c2ccccc2)c2ccccc2)cc(OC)c1	5.4	-7.8	10.4	102.2	-3.4	5.6	.	.	.
COc1ccc(-c2cc(=O)c3cc(OC)ccc3o2)cc1	0.8	-1.0	4.9	42.5	-12.3	-1.4	.	.	.
COc1cc(/C=N/NC(N)=S)ccc1OCC(=O)Nc1ccc(C)cc1	25.0	-29.4	19.7	153.7*	-11.4	17.6	117.9	99.2	110.6
Cc1ccc(S(=O)(=O)N/N=c2\sc3ccccc3n2C)cc1	22.8	-1.3	3.6	100.8	-1.9	5.0	.	.	.
O=C(CC(=O)NC1CCCCC1)N/N=C/c1ccccc1F	3.8	-0.8	3.9	104.3	-12.3	0.4	.	.	.
Brc1ccccc1-n1nnc(-c2nccs2)n1	35.8	-1.3	6.1	.	-0.1	-3.9	.	.	.
